Legend:
[1] = Selectivity index, ratio of CC50 for cytotoxicity against human MT4 cells to EC50 for antiviral activity against HIV1 IIIB infected in human MT4 cells; format: toxicity, cell-based; conditions: read-out: Ratio CC50/EC50
How it was run: (§1)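 SI is CC50 divided by EC50. CC50 comes from MTT viability of uninfected MT-4 cells. EC50 comes from MTT-read protection of MT-4 cells infected with HIV-1 IIIB or HIV-2 ROD. Each value was run in at least triplicate.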

[2] = test system: Human immunodeficiency virus 1; assay: Antiviral activity against HIV1 IIIB infected in human MT4 cells assessed as reduction in virus induced cytopathic effect measured after 5 days by MTT assay; format: functional, organism-based; conditions: Human immunodeficiency virus 1, IIIB, MT4, 120 h
How it was run: (§2)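 MT-4 cells were infected with HIV-1 IIIB or HIV-2 ROD, and cell viability was read by MTT. […] Each value was run in at least triplicate and averaged from at least three independent experiments.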

[3] = Selectivity index, ratio of CC50 for cytotoxicity against human MT4 cells to EC50 for antiviral activity against HIV2 ROD infected in human MT4 cells; format: toxicity, cell-based; conditions: read-out: Ratio CC50/EC50; how it was run: as §1
[4] = test system: Human immunodeficiency virus 2; assay: Antiviral activity against HIV2 ROD infected in human MT4 cells assessed as reduction in virus induced cytopathic effect measured after 5 days by MTT assay; format: functional, organism-based; conditions: Human immunodeficiency virus 2, ROD, MT4, 120 h; how it was run: as §2
[5] = Selectivity ratio of EC50 for antiviral activity against HIV1 IIIB infected in human MT4 cells to EC50 for antiviral activity against HIV2 ROD infected in human MT4 cells; format: toxicity, cell-based
How it was run: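 Ratio is EC50 against HIV-1 IIIB divided by EC50 against HIV-2 ROD. Both EC50 values come from MTT-read protection of infected MT-4 cells.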

[6] = Cytotoxicity against human MT4 cells assessed as reduction in cell viability incubated for 5 days by MTT assay; format: toxicity, cell-based; conditions: MT4 cells, time 5 day
How it was run: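 Uninfected MT-4 cells were exposed to compound, and viability was read by the MTT method. […] Each value was run in at least triplicate and averaged from at least three independent experiments.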

Row | SMILES | selectivity ratio [1] | EC50 [2] | selectivity ratio [3] | EC50 [4] | Ratio EC50 [5] | CC50 at 120 h [6]
1 | COc1ccc(-n2c(SCCN3CCOCC3)nnc2[C@H](Cc2ccccc2)NC(=O)Cc2c(C)[nH]c3ccccc23)cc1 | 103 | 0.79 µM | 16 | 4.98 µM | 0.16 | –
2 | COc1ccc(N(C)C(=O)[C@H](Cc2cc(F)cc(F)c2)NC(=O)CN2CCN(C(=O)Cc3c[nH]c4ccc(Br)cc34)CC2=O)cc1 | < 1 | > 3.15 µM | < 1 | > 3.15 µM | – | 3.15 µM
3 | COc1ccc(N(C)C(=O)[C@H](Cc2ccccc2)NC(=O)Cn2ccc(NC(=O)c3ccc(F)cc3)cc2=O)cc1 | – | > 34.8 µM | 2.15 | 16.2 µM | > 2.15 | 34.8 µM
4 | COc1ccc(N(C)C(=O)[C@H](Cc2ccccc2)NC(=O)Cn2ccc(NC(=O)c3ccc(N)cc3)cc2=O)cc1 | – | – | 11 | 17.1 µM | > 11.04 | 189 µM
5 | COc1ccc(N(C)C(=O)[C@H](Cc2ccccc2)NC(=O)Cn2ccc(NC(=O)c3ccc([N+](=O)[O-])cc3)cc2=O)cc1 | – | > 31.9 µM | – | > 31.9 µM | – | 31.9 µM
6 | COc1ccc(-n2c(SCCF)nnc2[C@H](Cc2ccccc2)NC(=O)Cc2c(C)[nH]c3ccccc23)cc1 | 20 | 1.24 µM | 6 | 4.07 µM | 0.3 | –
7 | COc1ccc(N(C)C(=O)[C@H](Cc2ccccc2)NC(=O)Cn2ccc(NC(=O)c3ccc4ccccc4c3)cc2=O)cc1 | – | > 27.6 µM | – | > 27.6 µM | – | 27.6 µM
8 | COc1ccc(N(C)C(=O)[C@H](Cc2cc(F)cc(F)c2)NC(=O)CN2CCN(C(=O)Cc3c[nH]c4ccc(OC)cc34)CC2=O)cc1 | < 1 | > 15.9 µM | < 1 | > 15.9 µM | – | 15.9 µM
9 | COc1ccc(N(C)C(=O)[C@H](Cc2ccccc2)NC(=O)CN2CCN(C(=O)Cc3c[nH]c4ccc(Br)cc34)CC2=O)cc1 | < 1 | > 16.4 µM | < 1 | > 16.4 µM | – | 16.4 µM
10 | COc1ccc(-n2c(SCc3ccncc3)nnc2[C@H](Cc2ccccc2)NC(=O)Cc2c(C)[nH]c3ccccc23)cc1 | 9 | 2.89 µM | 6 | 4.27 µM | 0.68 | –
11 | COc1ccc(N(C)C(=O)[C@H](Cc2ccccc2)NC(=O)CN2CCN(C(=O)c3ccc(NC(=O)C4CC4)cc3)CC2=O)cc1 | < 1 | – | 11.2 | 15 µM | > 11.15 | 168 µM
12 | COc1ccc(N(C)C(=O)[C@H](Cc2ccccc2)NC(=O)Cn2ccc(NC(=O)c3ccc(Cl)cc3)cc2=O)cc1 | – | > 25.5 µM | – | > 25.5 µM | – | 25.5 µM
13 | COc1ccc(-n2c(SCCCN3CCOCC3)nnc2[C@H](Cc2ccccc2)NC(=O)Cc2c(C)[nH]c3ccccc23)cc1 | 83 | 0.59 µM | 13 | 3.73 µM | 0.16 | –
14 | O=C(CN1CCN(S(=O)(=O)c2ccc([N+](=O)[O-])cc2)CC1)N[C@@H](Cc1ccccc1)c1nc2ccccc2c(=O)n1-c1ccc(S(=O)(=O)N2CCS(=O)(=O)CC2)cc1 | > 11.5 | 12.6 µM | > 198 | 0.73 µM | – | > 145 µM
15 | COc1ccc(N(C)C(=O)[C@H](Cc2ccccc2)NC(=O)CN2CCN(C(=O)c3ccc(NC(C)=O)cc3)CC2=O)cc1 | > 1.05 | – | > 1.16 | – | 1.1 | > 213 µM
16 | COc1ccc(-n2c(SCCC(F)(F)F)nnc2[C@H](Cc2ccccc2)NC(=O)Cc2c(C)[nH]c3ccccc23)cc1 | 11 | 2.87 µM | – | > 30.8 µM | < 0.09 | 30.8 µM
17 | COc1ccc(N(C)C(=O)[C@H](Cc2cc(F)cc(F)c2)NC(=O)CN(Cc2ccc(C#N)cc2)C(=O)Cc2ccc3ccccc3c2)cc1 | – | – | > 1 | – | 1.17 | > 189 µM
18 | COc1ccc(N(C)C(=O)[C@H](Cc2cc(F)cc(F)c2)NC(=O)CN2CCN(C(=O)c3ccc(NC(C)=O)cc3)CC2=O)cc1 | 1.11 | – | 1.02 | – | 0.92 | 196 µM
19 | COc1ccc(N(C)C(=O)[C@H](Cc2cc(F)cc(F)c2)NC(=O)CN(Cc2ccc(F)cc2)C(=O)Cc2ccc3ccccc3c2)cc1 | – | – | – | – | – | > 160 µM

— ChEMBL document CHEMBL5344428, “Discovery, Crystallographic Studies, and Mechanistic Investigations of Novel Phenylalanine Derivatives Bearing a Quinazolin-4-one Scaffold as Potent HIV Capsid Modulators” (J Med Chem, 2023)
